What was measured:
[1] = Mean residence time in C57BL/6N mouse at 5 mg/kg, iv administered as single dose by LC-MS/MS analysis; format: ADME, organism-based; set-up: dose 5 mg/kg, route intravenous; conditions: in vivo
How it was run: (§1)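 Male C57BL/6N mice given 5 mg/kg iv bolus as 1 mg/mL filtered solution in DMSO:PEG400:water 10:50:40. Plasma extracted with acidified acetonitrile (diclofenac IS), analysed by LC-MS/MS. Composite non-compartmental parameters from mean concentrations (n=3 per time point); C0 back-extrapolated from first two points; kel from at least last three concentrations.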

Mus musculus [2] = assay: Dose normalised AUC in C57BL/6N mouse at 5 mg/kg, iv administered as single dose by LC-MS/MS analysis; format: ADME, organism-based; set-up: dose 5 mg/kg, route intravenous; conditions: in vivo
How it was run: (§2)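 Single intravenous bolus of 5 mg/kg to male C57BL/6N mice, given as a filtered 1 mg/mL solution in DMSO:PEG400:water 10:50:40 (v/v). Plasma was extracted in acidified acetonitrile with diclofenac as internal standard and analysed by UPLC-MS/MS. Non-compartmental analysis used mean concentrations (n=3 per time point), with C0 back-extrapolated from the first two samples. AUCinf = AUClast + Ct/kel.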

[3] = Metabolic stability in mouse liver microsomes assessed as intrinsic clearance at 5 uM after 5 to 40 mins by LC-MS/MS analysis; format: ADME; conditions: read-out: CLH
[4] = Cmax in C57BL/6N mouse at 0.05 mg/kg, po administered via gavage by LC-MS/MS analysis; format: ADME, organism-based; set-up: dose 0.05 mg/kg, route oral; conditions: in vivo
How it was run: (§3)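 Male C57BL/6N mice were dosed by oral gavage at 10 mL/kg with a fine suspension in 10% hydroxypropyl-β-cyclodextrin in 50 mM phosphate buffer, pH 7. Plasma was taken at non-serial time points (n=3 per time point), extracted with 0.1% formic acid in acetonitrile containing diclofenac as internal standard, and quantified by UPLC-MS/MS. Composite non-compartmental parameters came from mean concentrations; AUClast by linear trapezoid, kel from at least three terminal points.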

[5] = Cmax in mouse at 25 mg/kg/day, po; format: ADME, organism-based; set-up: dose 25 mg/kg/day, route oral; conditions: in vivo
[6] = AUClast in C57BL/6N mouse at 0.05 mg/kg, po administered via gavage by LC-MS/MS analysis; format: ADME, organism-based; set-up: time 0 - last, dose 0.05 mg/kg, route oral; conditions: plasma; how it was run: as §3
[7] = Plasma protein binding in mouse at 5 and 20 uM for 6 hrs by LC-MS/MS analysis; format: ADME, cell-free; conditions: read-out: PPB
How it was run: (§4)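 Equilibrium dialysis: plasma fortified in triplicate (5 and 20 µM rat and mouse; 10 µM human) on donor side, PBS on receiver side; 37°C, 200 rpm, 6 h; both sides by LC-MS/MS.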

[8] = AUClast in C57BL/6N mouse at 5 mg/kg, iv administered as single dose by LC-MS/MS analysis; format: ADME, organism-based; set-up: time 0 - last, dose 5 mg/kg, route intravenous; conditions: plasma; how it was run: as §2
[9] = AUC(infinity) in C57BL/6N mouse at 5 mg/kg, iv administered as single dose by LC-MS/MS analysis; format: ADME, organism-based; set-up: time infinity, dose 5 mg/kg, route intravenous; conditions: plasma; how it was run: as §2
[10] = Tmax in C57BL/6N mouse at 0.05 mg/kg, po administered via gavage by LC-MS/MS analysis; format: ADME, organism-based; set-up: dose 0.05 mg/kg, route oral; conditions: in vivo
How it was run: (§5)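 Male C57BL/6N mice dosed by oral gavage (10 mL/kg) as fine suspensions in 10% hydroxypropyl-β-cyclodextrin in 50 mM phosphate buffer pH 7; dose formulations verified by LC-MS/MS. Plasma analysed by LC-MS/MS; composite non-compartmental parameters from mean concentrations (n=3 per time point), C0 set to zero. %F = dose-normalised po AUCinf over dose-normalised iv AUCinf, only within linear range.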

[11] = Cmax in R6/2 mouse at 7.5 mg/kg/day, po; format: ADME, organism-based; set-up: dose 7.5 mg/kg/day, route oral; conditions: in vivo
[12] = Plasma protein binding in human at 10 uM for 6 hrs by LC-MS/MS analysis; format: ADME, cell-free; conditions: read-out: PPB; how it was run: as §4
[13] = Volume of distribution at steady state in C57BL/6N mouse at 5 mg/kg, iv administered as single dose by LC-MS/MS analysis; format: ADME, organism-based; set-up: dose 5 mg/kg, route intravenous; conditions: in vivo, read-out: Vdss; how it was run: as §1
[14] = biological target: Kynurenine 3-monooxygenase (Mus musculus, UniProt Q91WN4); assay: Inhibition of C57BL/6J mouse KMO assessed as 3-hydroxykynurenine formation preincubated for 5 mins using 100 uM kynurenine as substrate by LC-MS/MS analysis in presence of 3 mg/ml plasma protein
How it was run: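 Liver mitochondrial KMO (mouse C57 BL/6J or human), 0.3 mg protein/mL in 100 mM potassium phosphate pH 7.4, 200 µM NADPH, NADPH-regenerating system, plus 3 mg/mL plasma protein. Compound pre-incubated 5 min at 25°C; 100 µM kynurenine started reaction for 40 min (mouse) or 60 min (human); TCA stop; 3-hydroxykynurenine by LC-MS/MS. IC50 from 8-point 3-fold series, triplicates, n≥2.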

[15] = Mean residence time in C57BL/6N mouse at 5 mg/kg, iv administered as single dose containing <0.4% Ro-61-8048 by LC-MS/MS analysis; format: ADME, organism-based; set-up: dose 5 mg/kg, route intravenous; conditions: in vivo
How it was run: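 Male C57BL/6N mice given 5 mg/kg iv bolus (1 mg/mL, DMSO:PEG400:water 10:50:40, filtered); dosed material carried Ro-61-8048 as impurity, which was also quantified in plasma. LC-MS/MS after acetonitrile/formic acid extraction; composite non-compartmental analysis of mean concentrations (n=3 per time point), C0 back-extrapolated, kel from ≥3 terminal points.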

[16] = AUC(infinity) in C57BL/6N mouse at 5 mg/kg, iv administered as single dose containing <0.4% Ro-61-8048 by LC-MS/MS analysis; format: ADME, organism-based; set-up: time infinity, dose 5 mg/kg, route intravenous; conditions: plasma; how it was run: as §2
[17] = Half life in simulated gastric fluid of pH 1.2 at 10 uM after 2 and 4 hrs by LC-UV analysis; format: ADME
How it was run: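 Compound at 10 µM was shaken at about 25 °C in simulated gastric fluid (2 g/L NaCl, 3.2 g/L pepsin, 0.7% HCl, pH 1.2) and in pepsin-free gastric buffer. Aliquots were taken at 0, 2 and 4 h, diluted into DMSO, and analysed immediately by LC-UV at 254 nm.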

[18] = AUClast in C57BL/6N mouse at 5 mg/kg, iv administered as single dose containing <0.4% Ro-61-8048 by LC-MS/MS analysis; format: ADME, organism-based; set-up: time 0 - last, dose 5 mg/kg, route intravenous; conditions: plasma; how it was run: as §2
Mus musculus [19] = assay: Dose normalised Cmax in C57BL/6N mouse at 10 mg/kg, po administered via gavage containing <0.4% Ro-61-8048 by LC-MS/MS analysis; format: ADME, organism-based; set-up: dose 10 mg/kg, route oral; conditions: in vivo; how it was run: as §3
[20] = Oral bioavailability in C57BL/6N mouse treated with JM6 (containing <0.4% Ro-61-8048) at 9 mg/kg and Ro-61-8048 at 1 mg/kg drugs administered via gavage by LC-MS/MS analysis; format: ADME, organism-based; conditions: in vivo; how it was run: as §5
[21] = Half life in C57BL/6N mouse at 5 mg/kg, iv administered as single dose containing <0.4% Ro-61-8048 by LC-MS/MS analysis; format: ADME, organism-based; set-up: dose 5 mg/kg, route intravenous; conditions: in vivo; how it was run: as §2
[22] = Metabolic stability in mouse blood assessed as half life at 5 uM by LC-MS/MS analysis; format: ADME, tissue-based
[23] = Cmax in mouse at 25 mg/kg, po; format: ADME, organism-based; set-up: dose 25 mg/kg, route oral; conditions: in vivo
Mus musculus [24] = assay: Half life in C57BL/6N mouse at 10 mg/kg, po administered via gavage containing <0.4% Ro-61-8048 by LC-MS/MS analysis; format: ADME, organism-based; set-up: dose 10 mg/kg, route oral; conditions: in vivo; how it was run: as §3
Mus musculus [25] = assay: Dose normalised AUC in C57BL/6N mouse at 5 mg/kg, iv administered as single dose containing <0.4% Ro-61-8048 by LC-MS/MS analysis; format: ADME, organism-based; set-up: dose 5 mg/kg, route intravenous; conditions: in vivo; how it was run: as §2

Kynurenine 3-monooxygenase, sequence (Q91WN4 whole entry): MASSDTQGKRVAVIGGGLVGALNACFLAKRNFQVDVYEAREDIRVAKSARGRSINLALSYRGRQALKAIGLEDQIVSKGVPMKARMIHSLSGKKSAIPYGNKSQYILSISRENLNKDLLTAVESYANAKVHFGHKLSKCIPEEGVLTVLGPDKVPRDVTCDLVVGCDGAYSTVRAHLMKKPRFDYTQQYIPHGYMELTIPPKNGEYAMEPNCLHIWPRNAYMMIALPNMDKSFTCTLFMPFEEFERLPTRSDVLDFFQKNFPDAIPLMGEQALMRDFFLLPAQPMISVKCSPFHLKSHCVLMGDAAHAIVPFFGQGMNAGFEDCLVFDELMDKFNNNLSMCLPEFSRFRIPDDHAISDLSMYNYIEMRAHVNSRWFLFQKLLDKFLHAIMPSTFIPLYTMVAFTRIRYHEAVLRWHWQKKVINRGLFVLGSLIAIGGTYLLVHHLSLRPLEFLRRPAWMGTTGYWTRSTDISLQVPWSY

In the case of `COc1ccc(S(=O)(=O)Nc2nc(-c3cccc([N+](=O)[O-])c3)cs2)cc1OC`, the MRT [1] is reported as 498 min, the AUC/dose (Mus musculus [2]) is reported as 130000 nM·kg·h/mg and the microsomal CLint at 5 µM [3] is reported as under 29 µL/min/mg. The Cmax [4] was 550 nM, the Cmax [5] was 280 nM and the AUC(0-t) [6] was 4.3 µM·h. The fraction unbound at 6 h [7] was under 0.01, the AUC(0-t) [8] was 510 µM·h and the AUC(0-inf) [9] was 550 µM·h. It also gave a Tmax [10] of 30 min, a Cmax [11] of 280 nM and a fraction unbound at 6 h, 10 µM [12] of under 0.01. For the same compound, the Vd [13] was 0.15 L/kg and the IC50 [14] was at least 12 µM.
Compound `COc1ccc(S(=O)(=O)Nc2nc(-c3cccc([N+](=O)[O-])c3)c(CN3CCCCC3)s2)cc1OC` has an MRT [15] of 12 min, an AUC(0-inf) [16] of 5.2 µM·h and a half-life at 10 µM [17] of over 1080 min. The AUC(0-t) [18] was 5.2 µM·h, the Cmax/dose (Mus musculus [19]) was 110 nM and the bioavailability [20] was 7.8%. For the same compound, the half-life [21] was 43.2 min, the half-life at 5 µM [22] was over 150 min and the Cmax [23] was 3400 nM. For the same compound, the t1/2 (Mus musculus [24]) was 66 min and the AUC/dose (Mus musculus [25]) was 1000 nM·kg·h/mg.

From ChEMBL document CHEMBL3526063, “Metabolism and pharmacokinetics of JM6 in mice: JM6 is not a prodrug for Ro-61-8048” (Drug Metab Dispos, 2012)
